The values below come from ChEMBL document CHEMBL3994609, “Model-Based Discovery of Synthetic Agonists for the Zn2+-Sensing G-Protein-Coupled Receptor 39 (GPR39) Reveals Novel Biological Functions” (J Med Chem, 2017).

The structures appear in SMILES notation. In brackets after ≈: the same amount, converted by molar mass. Activity calls are given as the source filed them. The rule behind the calls is not given here.

Series [1] can be described thus: Aqueous solubility of the compound in phosphate buffered saline at pH 7.0 at 10 mM by turbidimetric method.
In series [2] the target is Growth hormone secretagogue receptor type 1 (Homo sapiens) (UniProt Q92847). Kind of series: Agonist activity at human ghrelin receptor ([…]) assessed as myo-[2-3H]inositol phosphate accumulation in presence of 10 uM Zn2+ measured after 75 mins by scintillation proximity assay. It is filed as functional. Background: In a scintillation proximity assay essentially only radioactivity close to the scintillant gives light.

Series [3] is described as follows: Apparent permeability from apical to basolateral side in human Caco2 cells by LC-MS/MS analysis. It is filed as ADME, cell-based. To be noted: Caco-2. (Caco-2 cells form a polarised layer with tight junctions and transporters.)
Series [4] deals with C-C chemokine receptor type 5 (Macaca mulatta) (UniProt P61813). Kind of series: Agonist activity at full length monkey CCR5 assessed as myo-[2-3H]inositol phosphate accumulation in presence of 10 uM Zn2+ measured after 75 mins by scintillation proximity assay. The format is functional.
Series [5] addresses Motilin receptor (Homo sapiens) (UniProt O43193). Kind of series: Agonist activity at human motilin receptor (412 residues) assessed as myo-[2-3H]inositol phosphate accumulation measured after 75 mins by scintillation proximity assay. It is filed as functional.
The target of series [6] is T1, G-protein coupled receptor 39 (Mus musculus) (UniProt Q5U431).
T1 sequence (whole entry): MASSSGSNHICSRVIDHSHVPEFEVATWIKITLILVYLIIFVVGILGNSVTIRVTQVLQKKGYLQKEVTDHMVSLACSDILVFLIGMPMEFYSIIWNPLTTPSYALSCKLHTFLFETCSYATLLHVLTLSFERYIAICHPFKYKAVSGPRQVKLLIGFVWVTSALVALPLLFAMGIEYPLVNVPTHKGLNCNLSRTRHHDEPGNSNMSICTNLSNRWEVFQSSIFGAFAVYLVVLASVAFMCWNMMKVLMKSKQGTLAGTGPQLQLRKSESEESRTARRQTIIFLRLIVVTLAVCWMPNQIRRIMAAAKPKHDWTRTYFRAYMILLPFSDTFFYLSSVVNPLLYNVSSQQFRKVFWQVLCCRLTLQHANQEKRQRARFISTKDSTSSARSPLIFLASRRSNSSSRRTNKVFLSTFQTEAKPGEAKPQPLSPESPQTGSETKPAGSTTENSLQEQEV
The series is described as follows: Agonist activity at GPR39 in primary gastric mucosal cells isolated from C57BL/6 mouse assessed as inhibition of basal ghrelin secretion at 1 uM in presence of 10 uM of Zn2+ measured after 4 hrs by ELISA relative to basal level. Background: An ELISA detects its analyte on a solid surface through an enzyme-linked reagent.

In a further series the test system is Pancreatic islet. The series is described as follows: Induction of glucose-stimulated insulin release in mouse pancreatic islets at 1 uM pretreated for 24 hrs followed by glucose addition measured after 30 mins. The format is functional, cell-based. The method in brief:
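Islets isolated from GPR39-deficient mice and wild-type littermates on five independent days, 2 to 3 mice per day; insulin secretion measured with vehicle or 1 μM compound.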

In series [7] the target is T1, G-protein coupled receptor 39 (Mus musculus). The series is described as follows: Agonist activity at GPR39 in primary gastric mucosal cells isolated from C57BL/6 mouse assessed as inhibition of isoproterenol-induced ghrelin secretion at 1 uM in presence of 10 uM of Zn2+ and somatostatin receptor antagonist BIM-23627 measured after 4 hrs by ELISA. In a few lines:
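Primary gastric mucosal cell cultures from mice, incubated the day after preparation with ligands at 1 μM with 10 μM Zn2+ (with or without a somatostatin receptor antagonist) in triplicate for 4 h. Acyl-ghrelin in supernatant measured by ELISA, expressed as percent of medium-alone cells; n=5–7; unpaired t-test with Welch's correction versus vehicle.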

The target of series [8] is T2, G-protein coupled receptor 39 (Homo sapiens) (UniProt O43194).
T2 sequence (whole entry): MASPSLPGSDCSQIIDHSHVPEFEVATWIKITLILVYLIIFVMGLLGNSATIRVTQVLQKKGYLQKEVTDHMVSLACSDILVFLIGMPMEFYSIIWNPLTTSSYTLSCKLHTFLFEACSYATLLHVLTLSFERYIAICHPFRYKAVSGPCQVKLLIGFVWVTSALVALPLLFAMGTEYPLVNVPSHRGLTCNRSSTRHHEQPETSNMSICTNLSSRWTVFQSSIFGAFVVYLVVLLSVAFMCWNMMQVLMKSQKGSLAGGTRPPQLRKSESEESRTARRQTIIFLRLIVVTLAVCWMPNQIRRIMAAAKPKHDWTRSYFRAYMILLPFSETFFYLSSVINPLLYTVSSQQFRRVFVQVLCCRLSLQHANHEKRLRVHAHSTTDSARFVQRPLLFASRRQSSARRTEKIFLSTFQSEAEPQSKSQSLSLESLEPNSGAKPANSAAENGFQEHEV
The series is described as follows: (§1) Agonist activity at GPR39 (unknown origin) expressed in COS7 cells co-expressing Galphas assessed as increase in intracellular cAMP level in presence of 3 uM Zn2+ measured after 30 mins by chemiluminescence assay. The format is functional, cell-based.

Series [9] deals with T3, G-protein coupled receptor 39 (Homo sapiens, UniProt O43194).
T3 sequence (O43194 whole entry): T2 sequence (whole entry)
The series is described as §1. The format is functional, cell-based.

The target of series [10] is Neuromedin-U receptor 2 (Homo sapiens) (UniProt Q9GZQ4). Kind of series: Agonist activity at human NMU2 receptor assessed as myo-[2-3H]inositol phosphate accumulation in presence of 10 uM Zn2+ measured after 75 mins by scintillation proximity assay. It is filed as functional.
Chain of Neuromedin-U receptor 2 (Homo sapiens) (Q9GZQ4 whole entry): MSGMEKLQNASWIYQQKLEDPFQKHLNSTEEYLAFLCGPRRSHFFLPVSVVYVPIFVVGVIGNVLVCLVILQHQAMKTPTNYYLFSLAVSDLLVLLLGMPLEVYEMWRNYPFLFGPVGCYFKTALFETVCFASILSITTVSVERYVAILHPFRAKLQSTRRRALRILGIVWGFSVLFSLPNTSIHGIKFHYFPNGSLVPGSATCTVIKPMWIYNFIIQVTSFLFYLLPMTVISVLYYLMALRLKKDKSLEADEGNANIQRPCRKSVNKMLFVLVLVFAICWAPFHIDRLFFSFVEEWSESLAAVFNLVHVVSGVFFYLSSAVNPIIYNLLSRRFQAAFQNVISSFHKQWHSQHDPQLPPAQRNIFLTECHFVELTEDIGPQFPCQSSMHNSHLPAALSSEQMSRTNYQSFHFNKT

Chain of Motilin receptor (Homo sapiens) (O43193 whole entry): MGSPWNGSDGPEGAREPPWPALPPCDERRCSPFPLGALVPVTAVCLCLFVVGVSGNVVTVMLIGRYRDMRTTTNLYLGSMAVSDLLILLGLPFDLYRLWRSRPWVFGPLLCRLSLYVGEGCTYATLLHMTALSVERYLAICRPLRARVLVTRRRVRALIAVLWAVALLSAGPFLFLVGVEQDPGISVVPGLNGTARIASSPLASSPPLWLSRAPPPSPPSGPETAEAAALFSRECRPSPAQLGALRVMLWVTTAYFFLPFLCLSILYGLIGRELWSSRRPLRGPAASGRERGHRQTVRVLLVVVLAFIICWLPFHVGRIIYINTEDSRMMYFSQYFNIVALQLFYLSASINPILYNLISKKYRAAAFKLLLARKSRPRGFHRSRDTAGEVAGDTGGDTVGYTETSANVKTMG
Chain of Growth hormone secretagogue receptor type 1 (Homo sapiens) (Q92847 whole entry): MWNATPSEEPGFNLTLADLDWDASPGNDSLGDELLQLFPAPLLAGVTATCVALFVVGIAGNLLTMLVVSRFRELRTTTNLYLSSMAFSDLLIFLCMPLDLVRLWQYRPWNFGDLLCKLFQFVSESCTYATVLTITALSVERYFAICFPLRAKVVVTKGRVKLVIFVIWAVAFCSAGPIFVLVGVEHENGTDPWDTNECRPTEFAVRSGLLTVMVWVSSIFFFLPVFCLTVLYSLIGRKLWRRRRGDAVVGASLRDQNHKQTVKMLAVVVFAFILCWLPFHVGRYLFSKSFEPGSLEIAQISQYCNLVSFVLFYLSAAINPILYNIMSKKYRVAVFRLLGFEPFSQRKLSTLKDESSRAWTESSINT

The kinetic solubility is solubility judged after dilution from a stock solution rather than from solid. As usually defined, the Papp A→B is how fast a substance crosses the layer from the apical side. Usually inhibition stands for how much of the control response was suppressed. The EC50 is the concentration at which the effect is half-maximal. In turn, `Cc1nn(-c2ncnc3nc[nH]c23)c2c1C(c1ccc(F)cc1Cl)CC(=O)N2` (stereo unspecified) showed a kinetic solubility at 10000 µM in [1] of 65 µM (≈ 25.9 µg/mL). Further, the outcome (in series [2]; in series [4]; in [5]; with Pancreatic islet; in series [10]) was inactive. Also, in series [3], the Papp A→B is 25 ×10⁻⁶ cm/s. The inhibition in [6] was determined as 79%. Further, the inhibition entry in series [7] was “inactive”. In addition, the Activity entry in series [8] was “Dose-dependent effect”. Also, the EC50 in series [9] is 17 nM.
